From PubChem BioAssay
The sample as a whole holds a higher share of hits than the screen did.
T cruzi repl = T. cruzi replication inhibition. 300,000 compounds, 1.4% hits. AID 1885. T. cruzi beta-gal in NIH3T3, luminescence, 90 h. inhibition, % (concentration not given with the values);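 active = mean inhibition across valid replicates above about 55%, limit read from the data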;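 also: signal also drops with host cell toxicity which is not excluded here; 0% = plate median of DMSO wells and 100% = zero luminescence signal; higher percent means less beta-gal luminescence so fewer parasites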
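System: NIH/3T3 fibroblasts plus reporter T. cruzi. Medium: DMEM plus 2% FBS. Probe or stimulus: 5000 reporter trypomastigotes per well. Compound: single 50 nL compound addition per well in DMSO. Incubation: co-culture of at least 90 h after 3 h attachment. Detection: GalScreen β-gal luminescence, detergent lysis, 60 min. Evaluation: parasite load inhibition, %.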
DTT redox prof = compounds producing H2O2 with reducing agent – biochemical, NIH compound library profiling, artefact control for MLSCN library redox annotation, primary screen; DTT-dependent redox cycling H2O2, phenol red/HRP absorbance; 100% = 100 µM peroxide control, 0% = buffer; activation, % at 10 µM; 200,000 compounds, 0.03% hits; AID 878;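 active = activation of at least 50% relative to the plate's high and low controls in the primary single-dose screen; inactive = activation below 50%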;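 also: compound incubated with DTT at 0.8 mM final as the reducing agent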
Hep lipid drop = hepatic lipid droplet formation modulation; 240,000 compounds, 0.4% hits; inhibition, % at 6.5 µM; AML12 mouse hepatocytes, oleate lipid droplets, BODIPY imaging;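 active = lipid droplet intensity inhibited by at least 50%, with more than 500 cells counted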
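Material: mouse AML12 hepatocyte cell line, fixed after treatment; Timing: compound with oleate, overnight; Technique: high-content imaging of BODIPY-stained droplets and DAPI nuclei; Probe or stimulus: oleate, 100 µM final; Dosing: compound at 6.5 µM only.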
MPTP block = inhibitors of mitochondrial permeability transition pore; inhibition, % at 10 µM; 360,000 compounds, 1.4% hits; isolated mouse mitochondria, Ca2+ swelling absorbance, 30 min; AID 602449;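 active = inhibition of 50% or more, scaled per plate between neutral and stimulator controls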;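 also: 0% = DMSO wells given calcium and 100% = 1 mM EGTA wells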
Lmaj promast = reduces viability of Leishmania major promastigotes. resazurin fluorescence viability. inhibition, % at 10 µM. 200,000 compounds, 9% hits; in the data active = inhibition above about 50%;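 also: promastigotes grown with compound for 44 hours at 28 °C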
MPTP counter = mitochondrial membrane potential, counter-screen | AID 624504 | shares compounds with MPTP block | 5,000 compounds, 78% hits | isolated mitochondria, Rhodamine 123 fluorescence | inhibition, % at 10 µM; in the data active = inhibition above about 22%;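 also: 0% = DMSO vehicle and 100% = positive control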
MPTP swell DR = MPTP inhibition, dose response swelling confirmation; IC50, µM; shares compounds with MPTP block; 780 compounds, 58% hits; isolated mitochondria swelling, absorbance; in the data active = IC50 below about 20 µM
MPTP counter DR = active in counter-screen for permeability transition pore inhibitors; shares compounds with MPTP block; isolated mitochondria counterscreen, fluorescence read-out; IC50, µM; 780 compounds, 49% hits; AID 651564; in the data active = IC50 below about 80 µM
* hit, by the source's call; . = no result given.

SMILES | T cruzi repl | DTT redox prof | Hep lipid drop | MPTP block | Lmaj promast | MPTP counter | others
Cc1ccc(S(=O)(=O)N[C@@H](Cc2ccccc2)C(=O)N2CCC(C(=O)N[C@@H](CC(C)C)C(=O)O)CC2)cc1 | -11 | . | 5 | 1 | . | .
NC(=NCCc1ccccc1)NC(=O)c1cc(Cl)ccc1O | 4 | . | . | 56* | . | 74*
O=C(Cn1ncc2c([nH]c3ccccc32)c1=O)NCC1CCN(Cc2ccccc2F)CC1 | 33 | . | 3 | 2 | . | .
Cc1ccc(NC(=O)Nc2cccc([N+](=O)[O-])c2)cc1F | 55* | 1 | 6 | 105* | 53* | 70*
FC(F)(F)c1cnc(NNC(=S)Nc2ccc(Cl)cc2)c(Cl)c1 | -5 | 0 | -56 | 100* | -8 | 92*
N#CC1=C(N)SC(N)=C(C#N)C1c1cccc(Oc2ccccc2)c1 | 19 | 3 | -7 | 89* | 0 | 70*
CCNS(=O)(=O)c1ccc(CCC(=O)NCCC2=CCCCC2)cc1 | -20 | 0 | 0 | 1 | 44 | .
COC(=O)c1ccc(NC(=S)NCCC2=CCCCC2)cc1 | -4 | -4 | . | 89* | -3 | 87*
COc1ccc2ccccc2c1/C=N/NC(=O)c1cccc([N+](=O)[O-])c1 | 2 | . | . | 1 | . | .
CN(C)CCCN(C(=O)c1ccc(S(=O)(=O)N2CCCCCC2)cc1)c1nc2c(F)cc(F)cc2s1 | 53 | . | . | 88* | . | -12 | MPTP swell DR=4.3*;MPTP counter DR=>80
CC(=O)Nc1ccc(Nc2nnc(-c3ccc(C)c(S(N)(=O)=O)c3)c3ccccc23)cc1 | 7 | . | 0 | -1 | . | .
COc1ccc(C2/C=C\CN(Cc3ccc(N(C)C)cc3)CC(=O)N2Cc2ccc(F)cc2)cc1 (stereo not drawn) | -1 | . | 33 | 2 | . | .
Cc1cccc(Nc2nnc(SCc3cn4ccsc4n3)s2)c1 | 16 | 1 | . | 76* | 3 | -1 | MPTP swell DR=>100;MPTP counter DR=>80
Cn1ncc(Oc2ccc([N+](=O)[O-])cc2)c(Cl)c1=O | 3 | . | -5 | 1 | . | .
S=C(NCCc1ccccc1)Nc1ccc(Br)cc1 | 13 | 0 | 15 | 98* | 15 | 92*
O=C(NC(NC(=S)Nc1c(Cl)cccc1Cl)C(Cl)(Cl)Cl)OCc1ccccc1 (stereo not drawn) | 10 | 1 | -5 | 100* | 98* | 67*
CCOC(=O)C1CCCN(C(=O)c2cccc(NC(=O)C(CC)CC)c2)C1 (stereo not drawn) | -4 | 0 | 0 | -2 | -2 | .
COc1ccccc1OCCCCOc1ccccc1C(C)=O | -18 | 0 | 0 | 61* | 0 | 61*
CC(C)c1ccc(OCc2ccc(C(=O)NN3CCN(C)CC3)o2)cc1 | 27 | 0 | 6 | 1 | -2 | .
O=C(Nc1ccc([N+](=O)[O-])cc1)N1CCCCC1 | -11 | -2 | 3 | 94* | 7 | 93*
COc1ccc2nc(C)cc(SCC(=O)N/N=C/c3cccc4ccccc34)c2c1 | 4 | -3 | 13 | 128* | 4 | -7 | MPTP swell DR=>100;MPTP counter DR=>80
CC[N+]1(CC(O)COC2CC(C)CC(C)(C)C2)CCOCC1 (stereo not drawn) | -14 | . | 0 | 1 | . | .
CN(C)CC/C=C1\c2ccccc2Sc2ccc(Cl)cc21 | 31 | 0 | -11 | 97* | 64* | -6
CCCCSCc1nc2nc(Cl)c(Cl)nc2[nH]1 | . | . | . | 72* | . | 83*
CCc1ccccc1NC(=O)Nc1cccc(F)c1 | 4 | 0 | -15 | 76* | 24 | 81*
Clc1cccc2c1Sc1ccccc1CC2N1CCNCC1 (stereo not drawn) | 26 | -1 | 16 | 93* | 100* | -11
COc1ccc(NC(=O)c2ccccc2)cc1NS(=O)(=O)c1ccc(F)cc1 | 3 | 0 | 2 | 1 | 4 | .
O=C(O)COCC(=O)NCc1nc(-c2ccc(C(F)(F)F)cc2)no1 | -1 | . | 23 | 1 | . | .
O=S(=O)(Nc1nc2ccccc2nc1N1CCN(c2ccccc2)CC1)c1ccc(F)cc1 | 7 | 1 | 14 | 79* | -7 | 72*
Cc1ccc(S(=O)(=O)N(C)c2ccc(C(=O)Nc3cccnc3)cc2)cc1 | -8 | . | 12 | -1 | . | .
